Experimental data reported in publication PMC5935105 (Analytical biochemistry, 2018).

What was measured:
[1] = target: SOS-catalyzed nucleotide exchange on RAS (SOScat, K-RAS G12D) (Homo sapiens, UniProt Q07889); experiment: SOS-catalyzed nucleotide exchange assay using BODIPY-GDP-loaded RAS; type: biochemical; conditions: average of the two values of Table 1; 100 μM compound; normalized to API
Procedure, shortened: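 SOScat (residues 564–1049) with BODIPY-GDP-loaded RAS in 25 mM Tris pH 7.5, 50 mM NaCl, 1 mM MgCl2. Compound added at 10 s and unlabeled GTP at 120 s; fluorescence loss followed for 30 min. Rates come from single-exponential decay fits, normalized between SOS-catalyzed exchange without compound (0) and the maximal rate from the control compound on each plate (100).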

[2] = test system: RAS-GTP levels in HeLa cells; experiment: RAS-GTP levels in HeLa cells; type: cell-based; conditions: 30 minutes, up to 200 μM compound
[3] = test system: phospho ERK1/2 T202/Y204 levels in HeLa cells; experiment: phospho ERK1/2 T202/Y204 levels in HeLa cells; type: cell-based; conditions: 30 minutes; for phospho ERK levels at higher concentrations: higher concentrations (up to 200 μM); for phospho ERK levels at lower concentrations: lower concentrations of compound

| Average Relative Rate of Nucleotide Exchange at 100 μM [1] [%] | SMILES | RAS-GTP levels relative to DMSO control [2] | phospho ERK levels at higher concentrations [3] | phospho ERK levels at lower concentrations [3] |
| --- | --- | --- | --- | --- |
| 69.1 | c1ccc(C(CCNC2CCNCC2)c2ccccc2)cc1 [Compound 4a, N-(3,3-diphenylpropyl)piperidin-4-amine] | increase in RAS-GTP levels was observed | inhibition of phospho ERK levels was observed | induction of phospho ERK levels |
| 50.9 | CCCN1CCC(NCCC(c2ccccc2)c2ccccc2)CC1 [Compound 4, N-(3,3-diphenylpropyl)-1-propylpiperidin-4-amine] | did not cause an increase in RAS-GTP levels |  |  |
| 100 | N[C@@H](Cc1c[nH]c2ccccc12)C(=O)NC1CCN(Cc2c[nH]c3ccc(Cl)cc23)CC1 [API, (S)-2-amino-N-(1-((5-chloro-1H-indol-3-yl)methyl)piperidin-4-yl)-3-(1H-indol-3-yl)propanamide, reference compound] | increase in RAS-GTP levels was observed | inhibition of phospho ERK levels was observed | induction of phospho ERK levels |
